Screens deposited in PubChem BioAssay by The Scripps Research Institute Molecular Screening Center.
In the library only some 1.7% were active in any assay of this set; here they are far more common.
CHRM5 agonist: human M5 muscarinic receptor agonists, primary screen, CHO-K1 cells, Fluo-8 calcium fluorescence; CHO-K1 hM5 cells; 0% DMSO wells, 100% maximal acetylcholine response; activation, % at 3 µM; 360,000 tested, 0.19% active; AID 624037, 2012;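 active means activation above the run's mean over test compounds plus 3 SD, cut at about 23% in these data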;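 further: signal is peak over basal fluorescence ratio across the kinetic read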
Target sequence (P08912 whole entry, looked up): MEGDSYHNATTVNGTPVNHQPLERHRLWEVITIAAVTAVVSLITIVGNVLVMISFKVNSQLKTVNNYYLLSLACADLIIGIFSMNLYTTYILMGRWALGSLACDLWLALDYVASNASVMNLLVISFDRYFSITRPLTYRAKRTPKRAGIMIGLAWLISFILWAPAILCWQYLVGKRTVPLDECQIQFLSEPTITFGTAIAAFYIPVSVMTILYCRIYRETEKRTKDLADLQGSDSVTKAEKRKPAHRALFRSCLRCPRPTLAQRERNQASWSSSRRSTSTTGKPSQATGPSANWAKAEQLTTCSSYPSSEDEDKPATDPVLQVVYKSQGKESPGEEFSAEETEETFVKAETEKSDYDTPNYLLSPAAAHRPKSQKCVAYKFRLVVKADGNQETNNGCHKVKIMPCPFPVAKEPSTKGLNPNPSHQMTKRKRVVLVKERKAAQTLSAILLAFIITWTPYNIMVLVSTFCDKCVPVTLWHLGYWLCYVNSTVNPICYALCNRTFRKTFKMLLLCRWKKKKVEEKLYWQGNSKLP
CHO-K1 Ca antag: nonselective inhibitor or artifact in parental CHO-K1 cells; ATP-induced calcium, Fluo-8 fluorescence; inhibition, % at 3 µM; 360,000 tested, 0.6% active; AID 602250;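 active means inhibition above a per-plate cutoff, the plate's mean sample inhibition plus 3 SD, cut at about 24% in these data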;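 further: 0% = DMSO plus EC80 ATP and 100% = DMSO alone without ATP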
M5 antag: human M5 muscarinic receptor antagonists, primary screen, CHO cells, Fluo-8 calcium fluorescence; inhibition, % at 3 µM; AID 624040, 2012; Muscarinic acetylcholine receptor M5 (Homo sapiens), P08912; CHO-hM5 cells, ACh EC80; 360,000 tested, 0.59% active;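 active means inhibition above a per-plate cutoff, the mean of that plate's test compounds plus 3 SD, cut at about 27% in these data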;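 further: 0% = acetylcholine EC80 with DMSO and 100% = DMSO without agonist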
CHO-K1 Ca PAM: nonselective calcium activators in parental CHO-K1 cells, primary screen, counter-screen for M1 PAM project, cell-based, Fluo-8 calcium fluorescence, full deck, 1536-well; activation, % at 3 µM; ATP EC20; 0% at ATP EC20, 100% at ATP max; 360,000 tested, 0.02% active;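 active means activation above the run cutoff, the mean activation of all test compounds plus 3 SD, cut at about 40% in these data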;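 further: peak over basal fluorescence ratio in a 140 s read after ATP addition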
M1 ag parental: counter-screen for M1 agonists: effect in parental CHO-K1 cells; 360,000 tested, 0.48% active; Fluo-8 calcium fluorescence; scaled to maximal ATP response, vehicle zero; AID 602248, 2012; activation, % at 3 µM; in the data active means activation above about 15%;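 further: untransfected CHO-K1 host cells lacking M1 receptor as counterscreen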
CHRM5 PAM: human M5 muscarinic receptor positive allosteric modulators, primary screen, CHO-K1 cells, Fluo-8 calcium fluorescence; Muscarinic acetylcholine receptor M5 (Homo sapiens), P08912; CHO-K1 hM5, ACh EC20 PAM; 0% = ACh EC20, 100% = ACh EC100; activation, % at 3 µM; 360,000 tested, 0.3% active;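 active means activation above the run cutoff, the mean activation of all test compounds plus 3 SD, cut at about 18% in these data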
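Probe or stimulus: acetylcholine, EC20 level; Assay system: human M5 receptor in CHO-K1 cells; Schedule: compound preincubation 140 s before EC20 acetylcholine addition; Technique: intracellular calcium via Fluo-8 fluorescence; Dosing: single-point, 3 µM nominal; Read-out basis: percent activation from peak-over-basal fluorescence ratio, scaled EC20-to-EC100 acetylcholine; Repeats: one well per compound, no replicates.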
An asterisk follows results filed as active.

What do the screens show for `CC(C)c1ccc(CNC(=O)C(=O)Nc2nccs2)cc1`?
CHRM5 agonist: -3.0; CHO-K1 Ca antag: 16.3; M5 antag: 5.9; CHO-K1 Ca PAM: -11.4; M1 ag parental: -0.1; CHRM5 PAM: -0.8

Results for O=C(Nc1ccc(CN2CCCCC2)cc1)c1cc(Br)ccc1Cl ?
CHRM5 agonist: -9.3; CHO-K1 Ca antag: -6.7; M5 antag: 12.7; CHO-K1 Ca PAM: 19.8; M1 ag parental: 1.1; CHRM5 PAM: -2.7

Results for CC(C)(C)C(=O)Nc1nc(-c2ccc3c(c2)OCO3)cs1 ?
CHRM5 agonist: -12.7; CHO-K1 Ca antag: -1.2; M5 antag: -3.4; CHO-K1 Ca PAM: -13.2; M1 ag parental: 15.4*; CHRM5 PAM: -10.2

Results for CCCOc1ccc(C(=O)NC(=S)NNC(=O)c2c(-c3ccccc3)noc2C)cc1 ?
CHRM5 agonist: 19.5; CHO-K1 Ca antag: 11.9; M5 antag: 16.4; CHO-K1 Ca PAM: -32.3; M1 ag parental: 32.7*; CHRM5 PAM: -16.4

How did Nc1c(S(=O)(=O)c2ccccc2)c2nc3ccccc3nc2n1/N=C/c1ccco1 do in these assays?
CHRM5 agonist: -0.3; CHO-K1 Ca antag: 26.4*; M5 antag: -2.3; CHO-K1 Ca PAM: -5.8; M1 ag parental: 0.4; CHRM5 PAM: -5.2

What do the screens show for `Cc1cccc(C)c1-n1nnnc1C(c1cccs1)N1CCN(C/C=C/c2ccccc2)CC1` (stereo unspecified)?
CHRM5 agonist: -7.7; CHO-K1 Ca antag: -6.1; M5 antag: 28.8*; CHO-K1 Ca PAM: 2.3; M1 ag parental: 0.2; CHRM5 PAM: -22.1

Results for CCOC(=O)C1CCCN(C2CCN(Cc3nc(-c4ccccc4)no3)CC2)C1 (stereo unspecified) ?
CHRM5 agonist: -10.4; CHO-K1 Ca antag: -1.3; M5 antag: 44.6*; CHO-K1 Ca PAM: 10.9; M1 ag parental: 1.1; CHRM5 PAM: -17.8

Results for O=S(=O)(Nc1ncn[nH]1)c1ccc2ccccc2c1 ?
CHRM5 agonist: -7.5; CHO-K1 Ca antag: -7.4; M5 antag: -1.3; CHO-K1 Ca PAM: 4.2; M1 ag parental: 0.1; CHRM5 PAM: -13.8

How did CC[N+](CC)(CC)CCOc1ccc(/C=C/c2ccccc2)cc1 do in these assays?
CHRM5 agonist: -1.3; CHO-K1 Ca antag: 2.9; M5 antag: 95.2*; CHO-K1 Ca PAM: -2.2; M1 ag parental: -0.3; CHRM5 PAM: -18.4

How did O=C(CCCNC(=O)c1ccc(Cl)cc1)Nc1ccc(S(=O)(=O)Nc2ncccn2)cc1 do in these assays?
CHRM5 agonist: -4.4; CHO-K1 Ca antag: -6.3; M5 antag: 3.8; CHO-K1 Ca PAM: 22.8; M1 ag parental: 1.1; CHRM5 PAM: 4.9

How did NC(=O)c1ccsc1NC(=O)COC(=O)CCc1ccccc1 do in these assays?
CHRM5 agonist: 9.5; CHO-K1 Ca antag: 5.9; M5 antag: 24.1; CHO-K1 Ca PAM: -4.2; M1 ag parental: 16.5*; CHRM5 PAM: -18.5

What do the screens show for `Cc1ccccc1OCCn1cc(C(=O)C(=O)N2CCOCC2)c2ccccc21`?
CHRM5 agonist: 1.2; CHO-K1 Ca antag: -9.1; M5 antag: 1.5; CHO-K1 Ca PAM: 12.6; M1 ag parental: 22.6*; CHRM5 PAM: 3.1

Results for COC(=O)[C@@]12C[C@@H](CC(=O)N3CCN(C(=O)c4ccco4)CC3)C(=O)N(Cc3ccco3)C1=CCC(C)(C)C2 ?
CHRM5 agonist: 0.0; M5 antag: 10.4; CHRM5 PAM: -8.5

How did Cc1cccc(NC(=S)NCC(c2ccccc2)N(C)C)c1 (stereo unspecified) do in these assays?
CHRM5 agonist: -13.8; CHO-K1 Ca antag: -8.4; M5 antag: 8.8; CHO-K1 Ca PAM: 4.1; M1 ag parental: 1.2; CHRM5 PAM: 0.1

How did O=C(O)CSc1ncccn1 do in these assays?
CHRM5 agonist: 1.0; CHO-K1 Ca antag: 6.8; M5 antag: 3.6; CHO-K1 Ca PAM: -17.3; M1 ag parental: 0.0; CHRM5 PAM: -5.5

How did COc1ccc(-c2csc(NC(=O)c3ccccc3F)n2)cc1 do in these assays?
CHRM5 agonist: -0.2; CHO-K1 Ca antag: 3.7; M5 antag: 4.8; CHO-K1 Ca PAM: -13.0; M1 ag parental: 0.8; CHRM5 PAM: 1.9

How did C[C@@H]1CN([C@@H](C)CO)C(=O)c2c(c3ccccc3n2C)-c2ccccc2CO[C@H]1CN(C)C(=O)[C@H](Cc1ccccc1)N(C)C do in these assays?
CHRM5 agonist: -0.3; CHO-K1 Ca antag: -1.0; M5 antag: 0.9; CHO-K1 Ca PAM: -6.2; M1 ag parental: 0.1; CHRM5 PAM: 1.2

Results for NCCCNC(=O)c1cc2ccccc2[nH]1 ?
CHRM5 agonist: 0.2; CHO-K1 Ca antag: 2.4; M5 antag: 6.8; CHO-K1 Ca PAM: -5.4; M1 ag parental: -0.2; CHRM5 PAM: -0.8

Results for CN(C)CCCN(C(=O)c1cc(Cl)sc1Cl)c1nc2cc3c(cc2s1)OCO3 ?
CHRM5 agonist: -8.8; CHO-K1 Ca antag: -3.8; M5 antag: 42.2*; CHO-K1 Ca PAM: -1.6; M1 ag parental: 2.0; CHRM5 PAM: -17.9

Results for Cc1ccc(NC(=O)C[n+]2ccn(C3=C([O-])c4ccccc4C3=O)c2)cc1 ?
CHRM5 agonist: -2.3; CHO-K1 Ca antag: 0.4; M5 antag: 29.4*; CHO-K1 Ca PAM: 20.1; M1 ag parental: 5.4; CHRM5 PAM: -17.2

Results for O=c1oc2ccccc2c(Nc2ccc(F)cc2)c1[N+](=O)[O-] ?
CHRM5 agonist: 3.3; CHO-K1 Ca antag: -8.6; M5 antag: 4.0; CHO-K1 Ca PAM: 14.6; M1 ag parental: 18.5*; CHRM5 PAM: 1.9

What do the screens show for `Cc1ccc([N+](=O)[O-])cc1NC(=O)c1ccc(-c2ccccc2)cc1`?
CHRM5 agonist: -1.4; CHO-K1 Ca antag: 23.8*; M5 antag: 7.5; CHO-K1 Ca PAM: -5.5; M1 ag parental: -0.3; CHRM5 PAM: -3.2

What do the screens show for `COc1ccc(NS(=O)(=O)c2c(C)cc(C)cc2C)cc1`?
CHRM5 agonist: -11.0; CHO-K1 Ca antag: -22.4; M5 antag: 5.4; CHO-K1 Ca PAM: 3.6; M1 ag parental: 0.2; CHRM5 PAM: 25.6*

How did CC(c1ccon1)N(C)C(=O)c1cccc(OC2CCN(S(C)(=O)=O)CC2)c1 (stereo unspecified) do in these assays?
CHRM5 agonist: 0.4; CHO-K1 Ca antag: -1.4; M5 antag: -0.8; CHO-K1 Ca PAM: -4.6; M1 ag parental: 1.2; CHRM5 PAM: -1.0

What do the screens show for `O=C(CSc1nc2ccccc2[nH]1)Nc1c(F)c(F)c(F)c(F)c1F`?
CHRM5 agonist: 0.3; CHO-K1 Ca antag: -15.2; M5 antag: -1.8; CHO-K1 Ca PAM: 15.8; M1 ag parental: 3.8; CHRM5 PAM: -7.3
